Assay results collected from several papers.
Protocols differ between the studies behind these lines.
Medium: Caco-2

CC(C)NCC(O)COc1cccc2ccccc12 (centres unmarked)  Papp B→A: 59.3 ×10⁻⁶ cm/s
Cc1ncsc1-c1ccc(CNC(=O)[C@@H]2C[C@@H](O)CN2C(=O)[C@@H](NC(=O)C2(F)CC2)C(C)(C)C)c(OCCOc2ccc(CN3CCN(c4cc(-c5ccccc5O)nnc4N)CC3)cc2)c1  Papp B→A (2 h; pH 7.2): 3.8 ×10⁻⁶ cm/s
Nc1nc2c(ncn2COCCO)c(=O)[nH]1  Papp B→A (10 µM; 2 h; pH 7.4): 0.756 ×10⁻⁶ cm/s
COc1cccc2c(-c3ccccc3)cc(-c3ccc(-c4ccc(C(=O)O)cc4)[nH]3)nc12  Papp B→A: 7.44 ×10⁻⁶ cm/s
O=c1c(O)c(-c2ccc(O)cc2)oc2cc(O)cc(O)c12  Papp (1 mg/mL; pH 7.4): 1.17 ×10⁻⁶ cm/s
CCCCN1C(=O)[C@@H]([C@@H](O)C2CCCCC2)NC(=O)C12CCN(Cc1ccc(Oc3ccc(C(=O)O)cc3)cc1)CC2.Cl  Papp: 1.6 ×10⁻⁶ cm/s
CC(C)NCC(O)COc1cccc2ccccc12 (centres unmarked)  Papp B→A (10 µM; 2 h; pH 7.4): 9.99 ×10⁻⁶ cm/s
CC(C)(/C=C(\C#N)C(=O)N1CCC[C@@H](n2nc(-c3ccc(Oc4ccccc4)cc3F)c3c(N)ncnc32)C1)N1CCN(C2COC2)CC1  Papp (1 µM): 1.7 ×10⁻⁶ cm/s
CCC(C)n1ncn(-c2ccc(N3CCN(c4ccc(OCC5COC(Cn6cncn6)(c6ccc(Cl)cc6Cl)O5)cc4)CC3)cc2)c1=O (centres unmarked)  Papp (1 µM; pH 7.4): 1.5 to 2.5 ×10⁻⁶ cm/s
C[C@H]1O[C@@H](O[C@H]2[C@@H](O)C[C@H](O[C@H]3[C@@H](O)C[C@H](O[C@H]4CC[C@@]5(C)[C@H](CC[C@@H]6[C@@H]5C[C@@H](O)[C@]5(C)[C@@H](C7=CC(=O)OC7)CC[C@]65O)C4)O[C@@H]3C)O[C@@H]2C)C[C@H](O)[C@@H]1O  Papp B→A: 14 ×10⁻⁶ cm/s
COCCc1ccc(OCC(O)CNC(C)C)cc1 (centres unmarked)  Papp: 15 ×10⁻⁶ cm/s
COc1cc(Cl)c(C(=O)N[C@@H](CN[C@H]2CC[C@@H](N)CC2)Cc2ccc(C#N)cc2)cc1-c1ccc(CN[C@H](C)c2ccc(C)cc2)o1  Papp B→A (2 µM; 2 h; pH 7.2): 1.1 ×10⁻⁶ cm/s
C[C@@H]1O[C@@H](OC[C@H]2O[C@@H](Oc3c(-c4ccc(O)c(O)c4)oc4cc(O)cc(O)c4c3=O)[C@H](O)[C@@H](O)[C@@H]2O)[C@H](O)[C@H](O)[C@H]1O  Papp (1 mg/mL; pH 7.4): 24.5 ×10⁻⁶ cm/s
CC[C@H](C)C(=O)N1CCC(NC(=O)Nc2ccc(OC(F)(F)F)c(F)c2)CC1  Papp B→A (10 µM; 1 h; pH 7.4): 16.4 ×10⁻⁶ cm/s
CC(C)NCC(O)COc1cccc2ccccc12 (centres unmarked)  Papp: 20 ×10⁻⁶ cm/s
N#C[C@H](C[C@@H]1CCCNC1=O)NC(=O)[C@H](CC1CC1)NC(=O)c1cc2cccc(Cl)c2[nH]1  Papp: 0.36 ×10⁻⁶ cm/s
CCn1c(=O)c2c(nc(S)n2C)n(C)c1=O  Papp B→A (10 µM; 2 h): 7 ×10⁻⁶ cm/s
